PERK inhibitor = block of dimerizer-induced PERK translation repression, primary screen, PERK inhibitor project, CHO PERK-DD cells, SEAP luminescence, HTS | CHO PERK-DD fusion, SEAP luminescence translation reporter | inhibition, % at 5.6 µM | 220,000 tested, 0.17% active;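 active = inhibition above the mean inhibition of all tested compounds plus 3 SD, set separately per screening campaign, cut at about 2.9% in these data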;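 note: PERK kinase domain activated by AP20187 dimerizer at 100 nM; 0% = DMSO with dimerizer and 100% = rapamycin at 8.4 µM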
PolyA inh = polyadenylation inhibitors in yeast reporter cells, primary screen, luminescence, S. cerevisiae. activity score, % at 12 µM. 300,000 tested, 0.02% active. S. cerevisiae SKY197-pL101 polyadenylation reporter, beta-gal luminescence; efflux-impaired pdr1/pdr3 knockout yeast; score 100 = 6 SD above DMSO;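 active = lowest replicate activity score at least 50, where 100 means six control SD above control mean; inconclusive = lowest score under 50 but half or more replicates reach 50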;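 note: yeast exposed to compound for 9 h at 30 °C; higher score means more reporter readthrough which indicates perturbed polyadenylation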
AHR activator = AHR activators, primary screen, cell-based, luminescence, luciferase reporter, human; Aryl hydrocarbon receptor (Homo sapiens), P35869; AHR-responsive luciferase reporter cells; activation, % at 5 µM; 320,000 tested, 2.5% active; AID 2796, 2010; in the data active = activation above about 47%;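 note: 0% = vehicle wells and 100% = reference agonist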
HSF1 inhib = HSF1 inhibitors in luciferase reporter cells, primary screen, cell-based, NIH3T3, luminescence | NIH3T3-HGL HSE-luciferase, MG132-induced, luminescence 8 h; stronger effect = lower value | activity change, negative = inhibition, % at 7.5 µM (by protocol) | 300,000 tested, 0.77% active | AID 2098, 2009;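 active = more than half of replicate wells show activity change below -50%, luminescence cut by over half; inconclusive = some wells, but at most half, below -50%; inactive = no replicate well below -50%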;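 note: luciferase reports HSF-1 transcriptional activity via heat shock element; 0% = median of DMSO wells and -100% = zero luminescence signal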
STAT3 act = IL-6 driven STAT3 reporter potentiators, primary screen, U3A cells, luciferase, luminescence, MLSCN library; activation (% of control), % at 5.6 µM; IL-6 STAT3-luciferase reporter; 100% = signal with IL-6 EC80 alone; AID 871, 2007; 190,000 tested, 0.91% active;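 active = activation above the screen-wide mean of compound activation plus 3 SD, cut at about 130% in these data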;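 note: 0% = background luminescence of wells with medium and substrate only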
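Test system: STAT3-luciferase reporter U3A cells; Detection: reporter luminescence signal; Times: 1 h compound pre-exposure, 6 h IL-6 stimulation, 37 °C; Benchmarks: IL-6-only high control; Also added: IL-6 stimulus at 33 ng/mL final.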
Hsp70 act = Hsp70 transcriptional activators, primary screen, cell-based, HeLa, Hsp70 promoter luciferase, luminescence, 10 µM; activation, % at 10 µM; HeLa Hsp70 promoter luciferase reporter; scaled: vehicle 0, proteasome-inhibitor control 100%; AID 1203, 2008; 200,000 tested, 0.04% active;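 active = activation above the mean across all tested compounds plus 3 SD, cutoff set per campaign, cut at about 5.5% in these data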;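 note: 100% = MG132 at 30 µM as the positive control and 0% = DMSO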
* marks the source's active call; other numbers are inactive results; ? = inconclusive; / = no result given. Only some compounds are listed: those with a hit (about 3.6% of all), similar ones and a draw of the others.

SMILES	PERK inhibitor	PolyA inh	AHR activator	HSF1 inhib	STAT3 act	Hsp70 act
Nc1c(C(=O)CSc2nnc(Cc3ccccc3)o2)c(=O)[nH]c(=O)n1C1CC1	/	/	-2	/	/	/
CCOc1cc(NC(=O)c2ccco2)c(OCC)cc1NC(=O)Cc1cccc(OC)c1	-1	0	54*	-5	96	0
CC(=O)Oc1ccc(C(=O)Nc2cccc3c2CCCC3)cc1	/	-30	2	-5	/	/
O=C(Nc1cccc(F)c1)c1ccc(CSc2ccccc2)o1	0	-5	5	15	107	0
CC1(C)CC(=O)C(CC(=O)NC2CCCc3ccccc32)C(=O)C1 (configuration not stated)	0	3	-2	-7	93	0
COc1ccc(N=Cc2nc(-c3ccccc3)oc2OC(C)=O)cc1	1	-1	0	-10	/	/
CCn1c(SCC(=O)Nc2cccc(NC(C)=O)c2)nc2c([nH]c3ccccc32)c1=O	/	-1	57*	6	/	/
O=C1Nc2cc(Cl)c(Cl)cc2N(O)N1c1ccc(Cl)c(Cl)c1	0	-11	57*	-6	104	0
COc1ccccc1CN1CCCC(CN(CCN(C)C)C(=O)c2ccc(C)cc2)C1 (configuration not stated)	/	-4	0	-1	/	/
CN(C)/C=N/c1c(C#N)cnn1-c1ccccc1	1	0	11	-12	105	0
COc1ccc(C(C(=O)NCC2CCCO2)N(C(=O)c2snc(C(N)=O)c2N)c2ccc(C)cc2)cc1OC (configuration not stated)	/	19	/	-2	/	/
CCCc1nc2sc3ccccc3c(=O)c2c(=O)n1Cc1ccco1	-1	/	/	/	147*	0
O=C(NC1CCCC1)c1cnc2n(c1=O)CCS2	-1	9	60*	-9	100	0
O=[N+]([O-])c1ccc(N/N=C/c2c[nH]c3ccccc23)cc1	0	-16	1	103	68	0
Cc1[nH][nH]c(=O)c1N=Nc1ccc(Cl)cc1	0	9	51*	-3	90	0
CC1(C)CC(=O)C=C(NCCO)C1	3.1*	4	0	-9	104	0
CCn1c(/C=C/c2c(C)[nH]c3ccccc23)nc2ccccc2c1=O	0	-12	65*	1	116	0
Cc1cc(C)c(OCC(=O)N(Cc2ccccc2)C2CCS(=O)(=O)C2)c(C)c1 (configuration not stated)	/	5	-1	6	/	/
COc1ccc(C(=O)Nc2ccc(NS(=O)(=O)c3ccccc3)cc2)cc1OC	0	13	4	-4	/	/
Cc1cc(C)c(-c2cc(NC(=O)CSc3n[nH]c(N)n3)n(-c3ccccc3)n2)cc1C	1	9	56*	5	102	0
O=C(CC1(CC2=NS(=O)(=O)c3ccccc3N2)CCCC1)NCCc1ccccc1	/	2	4	4	/	/
CC(C)(C)NC(=O)COc1ccc(CNc2ncn[nH]2)cc1	0	4	1	-2	97	0
CC(C)Oc1cccc(C(=O)NC(=S)Nc2ccccc2)c1	0	-21	5	-61*	102	0
O=C(Nc1ccc2c(c1)CCC2)c1ccc(Cl)nc1	1	-10	17	16	137*	0
Cc1ccc(NC(=O)C23CCC(C)(C(=O)[C@H]2Br)C3(C)C)cc1 (some centres not stated)	0	-12	1	-7	/	/
COc1cc2ccccc2cc1C(=O)NC1CCCC1	/	/	77*	/	/	/
Cc1ccc(N2CCN(C(=S)Nc3ccccc3C)CC2)cc1	/	-2	-3	-1	/	/
CSc1n[nH]c2nc3c(c(=O)n12)C1(CCCC1)Cc1ccccc1-3	0	-32	79*	-1	110	0
CCCNC(=O)COc1coc(CN2CCN(c3ccc(F)cc3)CC2)cc1=O	/	8	0	-24	/	/
C=CCNC(=S)N/N=C/c1ccc(-c2cc(Cl)ccc2Cl)o1	0	7	18	-14	81	0
